Measured values reported in ChEMBL document CHEMBL3046628, “Synthesis and herbicidal activity of 2-cyano-3-substituted-pyridinemethylaminoacrylates” (J Agric Food Chem, 2003).

How the values were obtained:
[1] = system: Medicago sativa; experiment: Herbicidal activity against Medicago sativa (alfalfa) at 18.75 g/ha; type: functional
[2] = system: Medicago sativa; experiment: Post-emergence herbicidal activity against Medicago sativa (alfalfa) at 300 g/ha applied through spraying after first true leaf expanded; type: functional
Procedure, shortened: (§1)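 Seeds sown in 6 cm diameter plastic boxes containing artificial mixed soil. Amaranthus retroflexus seed was reproduced outdoors and stored at room temperature. Alfalfa and rape seed came from a crop institute.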

[3] = system: Amaranthus retroflexus; experiment: Post-emergence herbicidal activity against Amaranthus retroflexus at 75 g/ha applied through spraying after first true leaf expanded; type: functional; procedure, shortened: as §1
[4] = system: Amaranthus retroflexus; experiment: Post-emergence herbicidal activity against Amaranthus retroflexus at 1500 g/ha applied through spraying after first true leaf expanded; type: functional; procedure, shortened: as §1
[5] = system: Medicago sativa; experiment: Post-emergence herbicidal activity against Medicago sativa (alfalfa) at 1500 g/ha applied through spraying after first true leaf expanded; type: functional; procedure, shortened: as §1
[6] = system: Amaranthus retroflexus; experiment: Post-emergence herbicidal activity against Amaranthus retroflexus at 1.5 kg/ha applied through spraying after first true leaf expanded; type: functional; procedure, shortened: as §1
[7] = system: Medicago sativa; experiment: Herbicidal activity against Medicago sativa (alfalfa) at 150 g/ha; type: functional
[8] = system: Brassica napus; experiment: Post-emergence herbicidal activity against Brassica napus (oilseed rape) at 1.5 kg/ha applied through spraying after first true leaf expanded; type: functional; procedure, shortened: as §1
[9] = system: Medicago sativa; experiment: Herbicidal activity against Medicago sativa (alfalfa) at 75 g/ha; type: functional
[10] = system: Zea mays; experiment: Phytotoxicity against Zea mays (maize) at 750 g/ha; type: organism-based; details: in vivo
[11] = system: Brassica napus; experiment: Post-emergence herbicidal activity against Brassica napus (oilseed rape) at 300 g/ha applied through spraying after first true leaf expanded; type: functional; procedure, shortened: as §1
[12] = system: Medicago sativa; experiment: Post-emergence herbicidal activity against Medicago sativa (alfalfa) at 75 g/ha applied through spraying after first true leaf expanded; type: functional; procedure, shortened: as §1
[13] = system: Medicago sativa; experiment: Herbicidal activity against Medicago sativa (alfalfa) at 37.50 g/ha; type: functional
[14] = system: Medicago sativa; experiment: Post-emergence herbicidal activity against Medicago sativa (alfalfa) at 1.5 kg/ha applied through spraying after first true leaf expanded; type: functional; procedure, shortened: as §1
[15] = system: Brassica napus; experiment: Post-emergence herbicidal activity against Brassica napus (oilseed rape) at 1500 g/ha applied through spraying after first true leaf expanded; type: functional; procedure, shortened: as §1
[16] = system: Amaranthus retroflexus; experiment: Post-emergence herbicidal activity against Amaranthus retroflexus at 300 g/ha applied through spraying after first true leaf expanded; type: functional; procedure, shortened: as §1
[17] = system: Brassica napus; experiment: Post-emergence herbicidal activity against Brassica napus (oilseed rape) at 75 g/ha applied through spraying after first true leaf expanded; type: functional; procedure, shortened: as §1
[18] = system: Medicago sativa; experiment: Herbicidal activity against Medicago sativa (alfalfa); type: functional
[19] = system: Amaranthus retroflexus; experiment: Pre-emergence herbicidal activity against Amaranthus retroflexus at 1.5 kg/ha applied through spraying immediately after seed plantings; type: functional; procedure, shortened: as §1
[20] = system: Medicago sativa; experiment: Pre-emergence herbicidal activity against Medicago sativa (alfalfa) at 1.5 kg/ha applied through spraying immediately after seed plantings; type: functional; procedure, shortened: as §1
[21] = system: Brassica napus; experiment: Pre-emergence herbicidal activity against Brassica napus (oilseed rape) at 1.5 kg/ha applied through spraying immediately after seed plantings; type: functional; procedure, shortened: as §1

Structure (SMILES)	Activity [6] [%]	Activity [8] [%]	Activity [10]	Activity [14] [%]	Activity [19] [%]	Activity [20] [%]	Activity [21] [%]	further results
CCOCCOC(=O)/C(C#N)=C(/NCc1ccc(Cl)nc1)SC	100	80.6	Non-toxic	75				Activity [1]: 80.6%; Activity [2]: 57.5%; Activity [3]: 52.3%; Activity [4]: 100%; Activity [5]: 76.2%; Activity [7]: 98.1%; Activity [9]: 95.3%; Activity [11]: 100%; Activity [12]: 36.3%; Activity [13]: 88.9%; Activity [15]: 100%; Activity [16]: 96.2%; Activity [17]: 36.8%; ED50 [18]: 4.35 g/ha; ED90 [18]: 39.3 g/ha
CCOCCOC(=O)/C(C#N)=C(/NCc1ccc(Cl)cc1)SC								Activity [1]: 59.3%; Activity [7]: 87%; Activity [9]: 80.6%; Activity [13]: 76.9%; ED50 [18]: 8.85 g/ha; ED90 [18]: 193.95 g/ha
CCOCCOC(=O)/C(C#N)=C(/NCc1ccc(Cl)cc1)C(C)C	93.9	96.5		28.1	52.2	0	0	
CCCOc1ccc(CN/C(C)=C(/C#N)C(=O)OCCOCC)cn1	31	17	Non-toxic	34.2	23.4	17.8	0	
CCOCCOC(=O)/C(C#N)=C(/C)NCc1ccc(OC)nc1	100	69	Non-toxic	64	100	57.1	92.5	
CCOCCOC(=O)/C(C#N)=C\NCc1ccc(Cl)nc1	18.3	7.3	Non-toxic	15.8	12.2	14.8	21.8	
CCOCCOC(=O)/C(C#N)=C(/C)NCc1ccc(Cl)nc1	100	100	Non-toxic	100	93	66.4	100	Activity [3]: 18.3%; Activity [4]: 100%; Activity [5]: 100%; Activity [12]: 0%; Activity [15]: 100%; Activity [17]: 14.6%
CCOCCOC(=O)/C(C#N)=C(/CC)NCc1ccc(Cl)nc1	100	100	Non-toxic	83.7	71.4	71.4	75	Activity [2]: 62.8%; Activity [3]: 88.4%; Activity [4]: 100%; Activity [5]: 83.7%; Activity [11]: 98.4%; Activity [12]: 45.3%; Activity [15]: 100%; Activity [16]: 100%; Activity [17]: 94.1%
CCOCCOC(=O)/C(C#N)=C(\NCc1ccc(Cl)nc1)C(C)C	93.9	100	Non-toxic	65.9	97.8	23	95.5	Activity [2]: 45.3%; Activity [3]: 72.1%; Activity [4]: 100%; Activity [5]: 75.6%; Activity [11]: 100%; Activity [12]: 14%; Activity [15]: 100%; Activity [16]: 93%; Activity [17]: 89.4%
CCCCOc1ccc(CN/C(=C(/C#N)C(=O)OCCOCC)C(C)C)cn1	100	100	Non-toxic	41	10.1	0	6.3	
CCCOc1ccc(CN/C(=C(/C#N)C(=O)OCCOCC)C(C)C)cn1	100	100	Non-toxic	75.9	30.4	14.8	30.7	
CCOCCOC(=O)/C(C#N)=C(\NCc1ccc(OCC)nc1)C(C)C	100	100	Non-toxic	45.8	50.7	10.1	54.8	
CCOCCOC(=O)/C(C#N)=C(\NCc1ccc(OC)nc1)C(C)C	100	100	Non-toxic	53	71	32.9	100	
CCOc1ccc(CN/C(SC)=C(\C#N)C(=O)OCCOC)cn1	70	84.5	Non-toxic	55.3	31.3	0	5.1	
COCCOC(=O)/C(C#N)=C(/NCc1ccc(OC)nc1)SC	90	90.1	Non-toxic	72.3	50	10	48.8	
COCCOC(=O)/C(C#N)=C(/NCc1cccnc1)SC	0	6.4	Non-toxic	15.9	0	0	9.1	
CCCOc1ccc(CN/C(SC)=C(\C#N)C(=O)OCCOCC)cn1	93.8	96.8	Non-toxic	0	0	0	16.3	
CCOCCOC(=O)/C(C#N)=C(/NCc1ccc(OCC)nc1)SC	100	100	Non-toxic	91.5	37.5	0	22	
CCOCCOC(=O)/C(C#N)=C(/NCc1ccc(OC)nc1)SC	100	100	Non-toxic	80.9	56.3	36.4	68.3	
COC(=O)COC(=O)/C(C#N)=C(/NCc1ccc(Cl)nc1)SC	0	0	Non-toxic	4.8	0	0	0	
CS/C(NCc1ccc(Cl)nc1)=C(/C#N)C(=O)N1CCOCC1	100	99.4	Non-toxic	75	0	0	0	Activity [2]: 9.7%; Activity [3]: 0%; Activity [4]: 100%; Activity [5]: 75%; Activity [11]: 0%; Activity [12]: 0%; Activity [15]: 99.4%; Activity [16]: 25%; Activity [17]: 0%
CS/C(NCc1ccc(Cl)nc1)=C(/C#N)C(=O)OCC1CCCO1 (centres undefined)	98.8	100	Non-toxic	64	14.3	16.7	54.2	Activity [2]: 52.3%; Activity [3]: 79.1%; Activity [4]: 98.8%; Activity [5]: 64%; Activity [11]: 97.3%; Activity [12]: 41.9%; Activity [15]: 100%; Activity [16]: 88.4%; Activity [17]: 94.7%
C=CCOC(=O)/C(C#N)=C(/NCc1ccc(Cl)nc1)SCC	100	100	Non-toxic	98.8	0	0	0	
C=CCOC(=O)/C(C#N)=C(/NCc1ccc(Cl)nc1)SC	100	91.7	Non-toxic	100	0	0	0	Activity [2]: 56.1%; Activity [3]: 22.2%; Activity [4]: 100%; Activity [5]: 100%; Activity [11]: 82.7%; Activity [12]: 15.9%; Activity [15]: 91.7%; Activity [16]: 61.6%; Activity [17]: 33.3%
